# In ChEMBL document CHEMBL1687761:
# How the values were obtained:
# Escherichia coli [1] = experiment: Ratio of Kcat to Km for Escherichia coli XL1-Blue IMP-1 W64A mutant beta-lactamase by spectrophotometer
# Escherichia coli [2] = experiment: Ratio of Kcat to Km for Escherichia coli XL1-Blue wild-type IMP-1 beta-lactamase by spectrophotometer
# Escherichia coli [3] = experiment: Activity of Escherichia coli XL1-Blue IMP-1 W64A mutant beta-lactamase by spectrophotometer
# Escherichia coli [4] = experiment: Activity of Escherichia coli XL1-Blue wild-type IMP-1 beta-lactamase by spectrophotometer
# Escherichia coli [5] = experiment: Ratio of Kcat to Km for Escherichia coli XL1-Blue VIM-2 A64W mutant beta-lactamase by spectrophotometer
# In short: (§1)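 Mutant enzyme expressed in E. coli BL21(DE3) in autoinducing ZYP-5052 medium. Purified by anion exchange at pH 7.2, then high-resolution anion exchange at pH 9.2, plus gel filtration in 50 mM HEPES-50 μM ZnSO4 pH 7.5 where needed. Identity confirmed by tryptic peptide mass fingerprint. Steady-state kinetics on β-lactam substrates were run under the conditions used for wild-type VIM-2.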
# Escherichia coli [6] = experiment: Activity of Escherichia coli XL1-Blue VIM-2 A64W mutant beta-lactamase by spectrophotometer; in short: as §1
# [7] = system: Metallo-beta-lactamase (Escherichia coli), Q5U7L7 [W87F]; experiment: Activity of beta-lactamase VIM-2 W87F mutant expressed in Escherichia coli XL1-Blue isolated from 3.8 hrs grown culture
# In short: (§2)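 E. coli XL-1 carrying pLBII-VIM-2 (wild-type or W87F) was grown and sampled at the stated times, with cell density read as A600. Imipenem hydrolysis in crude cell extracts was read spectrophotometrically in 10 mM HEPES pH 7.5 with 50 μM ZnSO4 and 150 μM imipenem. Activity was normalized to cell density. Values are means of three independent measurements.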
# [8] = system: Metallo-beta-lactamase (Escherichia coli), Q5U7L7 [W87F]; experiment: Activity of beta-lactamase VIM-2 W87F mutant expressed in Escherichia coli XL1-Blue isolated from 3.3 hrs grown culture; in short: as §2
# [9] = system: Metallo-beta-lactamase (Escherichia coli), Q5U7L7 [W87F]; experiment: (§3) Activity of beta-lactamase VIM-2 W87F mutant expressed in Escherichia coli XL1-Blue isolated from […] grown culture
# [10] = system: Metallo-beta-lactamase (Escherichia coli), Q5U7L7 [W87F]; experiment: as §3; remark: listed apart in the source
# [11] = system: Metallo-beta-lactamase (Escherichia coli), Q5U7L7 [W87F]; experiment: as §3; remark: listed apart in the source
# [12] = system: Metallo-beta-lactamase (Escherichia coli), Q5U7L7 [W87F]; experiment: Activity of beta-lactamase VIM-2 W87F mutant expressed in Escherichia coli XL1-Blue isolated from 1.2 hrs grown culture
# In short: (§4)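 Imipenem-hydrolyzing activity in crude cell extracts of E. coli XL-1 carrying pLBII-VIM-2 or pLBII-VIM-2-W87F. Read spectrophotometrically with 150 μM imipenem in 10 mM HEPES (pH 7.5) plus 50 μM ZnSO4. Activity normalized to culture density (A600). Means of three independent measurements.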
# [13] = system: Metallo-beta-lactamase (Escherichia coli), Q5U7L7 [W87F]; experiment: Activity of beta-lactamase VIM-2 W87F mutant expressed in Escherichia coli XL1-Blue isolated from 0.5 hrs grown culture; in short: as §2
# [14] = biological target: Metallo-beta-lactamase (Escherichia coli) (UniProt Q5U7L7); experiment: Activity of beta-lactamase VIM-2 in Escherichia coli XL1-Blue isolated from 6 hrs grown culture; in short: as §2
# [15] = biological target: Metallo-beta-lactamase (Escherichia coli) (UniProt Q5U7L7); experiment: Activity of beta-lactamase VIM-2 in Escherichia coli XL1-Blue isolated from 5 hrs grown culture; in short: as §2
# [16] = biological target: Metallo-beta-lactamase (Escherichia coli) (UniProt Q5U7L7); experiment: Activity of beta-lactamase VIM-2 in Escherichia coli XL1-Blue isolated from 4.3 hrs grown culture; in short: as §4
# [17] = biological target: Metallo-beta-lactamase (Escherichia coli) (UniProt Q5U7L7); experiment: Activity of beta-lactamase VIM-2 in Escherichia coli XL1-Blue isolated from 3.8 hrs grown culture; in short: as §2
# [18] = biological target: Metallo-beta-lactamase (Escherichia coli) (UniProt Q5U7L7); experiment: Activity of beta-lactamase VIM-2 in Escherichia coli XL1-Blue isolated from 3.3 hrs grown culture; in short: as §2
# [19] = biological target: Metallo-beta-lactamase (Escherichia coli) (UniProt Q5U7L7); experiment: (§5) Activity of beta-lactamase VIM-2 in Escherichia coli XL1-Blue isolated from […] grown culture
# [20] = biological target: Metallo-beta-lactamase (Escherichia coli) (UniProt Q5U7L7); experiment: as §5; remark: listed apart in the source
# [21] = biological target: Metallo-beta-lactamase (Escherichia coli) (UniProt Q5U7L7); experiment: as §5; remark: listed apart in the source
# [22] = biological target: Metallo-beta-lactamase (Escherichia coli) (UniProt Q5U7L7); experiment: Activity of beta-lactamase VIM-2 in Escherichia coli XL1-Blue isolated from 1.2 hrs grown culture; in short: as §4
# [23] = biological target: Metallo-beta-lactamase (Escherichia coli) (UniProt Q5U7L7); experiment: Activity of beta-lactamase VIM-2 in Escherichia coli XL1-Blue isolated from 0.5 hrs grown culture; in short: as §2
# [24] = system: Metallo-beta-lactamase (Escherichia coli), Q5U7L7 [W87F]; experiment: Activity of beta-lactamase VIM-2 W87F mutant expressed in Escherichia coli XL1-Blue isolated from 4.3 hrs grown culture; in short: as §4
# [25] = system: Metallo-beta-lactamase (Escherichia coli), Q5U7L7 [W87F]; experiment: Activity of beta-lactamase VIM-2 W87F mutant expressed in Escherichia coli XL1-Blue isolated from 5.0 hrs grown culture; in short: as §2
# [26] = system: Metallo-beta-lactamase (Escherichia coli), Q5U7L7 [W87F]; experiment: Activity of beta-lactamase VIM-2 W87F mutant expressed in Escherichia coli XL1-Blue isolated from 6.0 hrs grown culture; in short: as §2
smiles,measurement,setting,value
CO[C@@]1(NC(=O)Cc2cccs2)C(=O)N2C(C(=O)O)=C(COC(N)=O)CS[C@@H]21,kcat/Km,Escherichia coli [1],900000 M⁻¹ s⁻¹
same,kcat/Km,Escherichia coli [2],3e+06 M⁻¹ s⁻¹
same,Km,Escherichia coli [3],45 µM
same,kcat,Escherichia coli [3],40 s⁻¹
same,Km,Escherichia coli [4],3 µM
same,kcat,Escherichia coli [4],9 s⁻¹
CO/N=C(\C(=O)N[C@@H]1C(=O)N2C(C(=O)O)=C(COC(C)=O)CS[C@H]12)c1csc(N)n1,kcat/Km,Escherichia coli [1],1.5e+06 M⁻¹ s⁻¹
same,kcat/Km,Escherichia coli [5],3.7e+06 M⁻¹ s⁻¹
same,kcat/Km,Escherichia coli [2],4.8e+06 M⁻¹ s⁻¹
same,Km,Escherichia coli [3],61 µM
same,kcat,Escherichia coli [3],98 s⁻¹
same,Km,Escherichia coli [4],2.8 µM
same,kcat,Escherichia coli [4],13.4 s⁻¹
same,Km,Escherichia coli [6],7 µM
same,kcat,Escherichia coli [6],26 s⁻¹
CC(=O)OCC1=C(C(=O)O)N2C(=O)[C@@H](NC(=O)Cc3cccs3)[C@H]2SC1,kcat/Km,Escherichia coli [1],310000 M⁻¹ s⁻¹
same,kcat/Km,Escherichia coli [5],2.2e+07 M⁻¹ s⁻¹
same,kcat/Km,Escherichia coli [2],6.4e+06 M⁻¹ s⁻¹
same,Km,Escherichia coli [3],> 500 µM
same,kcat,Escherichia coli [3],> 250 s⁻¹
same,Km,Escherichia coli [4],5 µM
same,kcat,Escherichia coli [4],32 s⁻¹
same,Km,Escherichia coli [6],6 µM
same,kcat,Escherichia coli [6],135 s⁻¹
CO/N=C(\C(=O)N[C@@H]1C(=O)N2C(C(=O)[O-])=C(C[N+]3(C)CCCC3)CS[C@H]12)c1csc(N)n1,kcat/Km,Escherichia coli [5],120000 M⁻¹ s⁻¹
same,kcat/Km,Escherichia coli [2],660000 M⁻¹ s⁻¹
same,Km,Escherichia coli [4],11 µM
same,kcat,Escherichia coli [4],7 s⁻¹
same,Km,Escherichia coli [6],> 400 µM
same,kcat,Escherichia coli [6],> 50 s⁻¹
C[C@@H](O)[C@H]1C(=O)N2C(C(=O)O)=C(SCCNC=N)C[C@H]12,Activity,[7],4.7 nmol/mL/min
same,Activity,[8],< 2.7 nmol/mL/min
same,Activity,[9],< 2.7 nmol/mL/min
same,Activity,[10],< 2.7 nmol/mL/min
same,Activity,[11],< 2.7 nmol/mL/min
same,Activity,[12],< 2.7 nmol/mL/min
same,Activity,[13],< 2.7 nmol/mL/min
same,Activity,[14],380 nmol/mL/min
same,Activity,[15],330 nmol/mL/min
same,Activity,[16],270 nmol/mL/min
same,Activity,[17],240 nmol/mL/min
same,Activity,[18],170 nmol/mL/min
same,Activity,[19],110 nmol/mL/min
same,Activity,[20],39 nmol/mL/min
same,Activity,[21],30 nmol/mL/min
same,Activity,[22],< 2.7 nmol/mL/min
same,Activity,[23],< 2.7 nmol/mL/min
same,kcat/Km,Escherichia coli [1],550000 M⁻¹ s⁻¹
same,kcat/Km,Escherichia coli [5],2.9e+06 M⁻¹ s⁻¹
same,kcat/Km,Escherichia coli [2],2.7e+06 M⁻¹ s⁻¹
same,Km,Escherichia coli [3],120 µM
same,kcat,Escherichia coli [3],67 s⁻¹
same,Km,Escherichia coli [4],25 µM
same,kcat,Escherichia coli [4],68 s⁻¹
same,Km,Escherichia coli [6],21 µM
same,kcat,Escherichia coli [6],60 s⁻¹
same,Activity,[24],4.7 nmol/mL/min
same,Activity,[25],7.9 nmol/mL/min
same,Activity,[26],9.5 nmol/mL/min
